Experimental data published in ChEMBL document CHEMBL5331111, “Synthetic Biology Facilitates Semisynthetic Development of Type V Glycopeptide Antibiotics Targeting Vancomycin-Resistant Enterococcus” (J Med Chem, 2023).
In brackets after ≈: the same amount, converted by molar mass. Activity calls are given as the source filed them. The rule behind the calls is not given here.

Key:
[1] = test system: Mycobacteroides abscessus; assay: Antimycobacterial activity against Mycobacterium abscessus ATCC 19977 assessed as inhibition of bacterial growth measured after 2 days by resazurin dye based analysis; format: functional; details: ATCC 19977, 48 h, time 2 day
Method in brief: (§1)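 Cultured in 7H9 with 0.2% glycerol, 10% OADC and 0.05% Tween-80. Inoculum diluted to ~5 × 10^5 CFU/mL and confirmed at 3–8 × 10^5 by plating on 7H10 agar. Growth read at 2 days, then 30 μg/mL resazurin added for one more day. Values averaged from at least two experiments.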

[2] = Antimycobacterial activity against Mycobacterium avium subsp. avium ATCC 25291 assessed as inhibition of bacterial growth measured after 7 days by resazurin dye based analysis; format: functional; details: ATCC 25291, 168 h, time 7 day
Method in brief: (§2)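 Strains grown in 7H9 broth with 0.2% glycerol, 10% OADC and 0.05% Tween-80. Inoculum was about 5 × 10^5 CFU/mL, checked by plating on 7H10/OADC agar to be 3–8 × 10^5. Read at 2 days for M. smegmatis and 7 days for M. tuberculosis H37Ra, M. bovis and M. avium. Resazurin 30 μg/mL was then added for one further day. Values are averages of at least two experiments.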

[3] = test system: Mycolicibacterium smegmatis; assay: Antimycobacterial activity against Mycobacterium smegmatis MC2 155 assessed as inhibition of bacterial growth measured after 2 days by resazurin dye based analysis; format: functional; details: MC2 155, 48 h, time 2 day; method in brief: as §2
[4] = test system: Mycolicibacterium fortuitum; assay: Antimycobacterial activity against Mycobacterium fortuitum ATCC 6891 assessed as inhibition of bacterial growth measured after 2 days by resazurin dye based analysis; format: functional; details: ATCC 6891, 48 h, time 2 day; method in brief: as §1
[5] = test system: Mycobacterium tuberculosis; assay: Antimycobacterial activity against Mycobacterium tuberculosis H37Ra assessed as inhibition of bacterial growth measured after 7 days by resazurin dye based analysis; format: functional; details: 168 h, time 7 day; method in brief: as §2
[6] = test system: Enterococcus faecium; assay: Antibacterial activity against Vancomycin-resistant Enterococcus faecium ATCC 700221 infected in cyclophosphamide induced neutropenic thigh infection CD-1 mouse model assessed as increase in survival rate at 50 mg/kg, ip qid measured after 24 hrs post-infection; format: functional, organism-based
Method in brief: (§3)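 Female CD-1 mice, 6–10 weeks old, made neutropenic with i.p. cyclophosphamide (150 mg/kg day 4, 100 mg/kg day 1). About 1 × 10^6 CFU of E. faecium ATCC 700221, grown in BHI with vancomycin, were injected into each thigh. Dosing was i.p. at 1, 3, 5 and 20 h post-infection, in PEG400/DMSO/H₂O (45/5/50) vehicle, with vehicle controls. Mice were euthanized at 24 h.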

[7] = test system: Enterococcus faecium; assay: Antibacterial activity against Vancomycin-resistant Enterococcus faecium ATCC 700221 infected in cyclophosphamide induced neutropenic thigh infection CD-1 mouse model assessed as reduction in weight loss at 50 mg/kg, ip qid measured after 24 hrs post-infection; format: functional, organism-based; method in brief: as §3
[8] = test system: Enterococcus faecium; assay: Antibacterial activity against vancomycin-resistant Enterococcus faecium ATCC 700221 assessed as inhibition of bacterial growth by Mueller-Hinton broth based assay; format: functional
[9] = test system: Enterococcus faecalis; assay: Antibacterial activity against vancomycin-resistant Enterococcus faecalis ATCC 51299 assessed as inhibition of bacterial growth by Mueller-Hinton broth based assay; format: functional
[10] = test system: Staphylococcus aureus; assay: Antibacterial activity against Staphylococcus aureus ATCC 33591 assessed as reduction in bacterial growth by Mueller-Hinton broth based assay; format: functional
Method in brief: (§4)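 Broth MIC by standard procedure in Mueller-Hinton broth, for both B. subtilis 168 and S. aureus ATCC 33591.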

[11] = test system: Bacillus subtilis; assay: Antibacterial activity against Bacillus subtilis 168 assessed as reduction in bacterial growth by Mueller-Hinton broth based assay; format: functional; method in brief: as §4

SMILES | MIC [1] [µg/mL] | MIC [2] [µg/mL] | MIC [3] [µg/mL] | MIC [4] [µg/mL] | MIC [5] [µg/mL] | Activity [6] | Activity [7] | MIC [8] [µg/mL] | MIC [9] [µg/mL] | MIC [10] [µg/mL] | MIC [11] [µg/mL]
CN1C(=O)[C@@H](c2cc(Cl)c(O)c(Cl)c2)NC(=O)[C@@H]2NC(=O)[C@@H](c3cc(Cl)c(O)c(Cl)c3)NC(=O)[C@H](NC(=O)C(=O)c3cc(Cl)c(O)c(Cl)c3)Cc3c[nH]c4cc(ccc34)-c3cc2cc(c3O)Oc2ccc(cc2)C[C@H]1C(=O)N[C@@H](C(=O)O)c1ccc(O)cc1 [ISOCOMPLESTATIN] | > 128 | > 64 | > 128 | > 128 | > 64 | – | – | – | – | – | –
CC(=O)NC[C@H]1CN(c2ccc(N3CCOCC3)c(F)c2)C(=O)O1 | – | – | – | – | – | Active | Active | – | – | – | –
CN1C(=O)[C@@H]2NC(=O)[C@@H]3NC(=O)[C@@H](c4ccc(O)cc4)NC(=O)[C@H](NC(=O)C(Nc4ccc(O)c(O)c4O)c4ccc(O)cc4)Cc4c[nH]c5cc(ccc45)-c4cc3cc(c4O)Oc3ccc(cc3)C[C@H]1C(=O)N[C@@H](C(=O)O)c1ccc(O)c(c1)Oc1ccc2cc1 (some centres not stated) | – | – | > 128 | – | – | – | – | 16 (≈ 12.8 µM) | 8 (≈ 6.42 µM) | 16 (≈ 12.8 µM) | 4 (≈ 3.21 µM)
CN1C(=O)[C@@H]2NC(=O)[C@@H]3NC(=O)[C@@H](c4ccc(O)cc4)NC(=O)[C@H](NC(=O)C(Nc4ccc(B(O)O)cc4)c4ccc(O)cc4)Cc4c[nH]c5cc(ccc45)-c4cc3cc(c4O)Oc3ccc(cc3)C[C@H]1C(=O)N[C@@H](C(=O)O)c1ccc(O)c(c1)Oc1ccc2cc1 (some centres not stated) | – | – | > 128 | – | – | – | – | 8 (≈ 6.45 µM) | 8 (≈ 6.45 µM) | 8 (≈ 6.45 µM) | 1 (≈ 0.806 µM)
CN(C)CCCNCCCNC(=O)[C@@H]1NC(=O)[C@@H]2Cc3ccc(cc3)Oc3cc4cc(c3O)-c3ccc5c(c[nH]c5c3)C[C@@H](NC(=O)Cc3ccc(O)cc3)C(=O)N[C@H](c3ccc(O)cc3)C(=O)N[C@H]4C(=O)N[C@@H](C(=O)N2C)c2ccc(cc2)Oc2cc1ccc2O | – | – | 1 (≈ 0.802 µM) | – | – | – | – | 2 (≈ 1.6 µM) | 16 (≈ 12.8 µM) | > 128 | 8 (≈ 6.41 µM)
CN1C(=O)[C@@H]2NC(=O)[C@@H]3NC(=O)[C@@H](c4ccc(O)cc4)NC(=O)[C@H](NC(=O)C(Nc4cccc(C(F)(F)F)c4)c4ccc(O)cc4)Cc4c[nH]c5cc(ccc45)-c4cc3cc(c4O)Oc3ccc(cc3)C[C@H]1C(=O)N[C@@H](C(=O)O)c1ccc(O)c(c1)Oc1ccc2cc1 (some centres not stated) | – | – | > 128 | – | – | – | – | 16 (≈ 12.6 µM) | 8 (≈ 6.32 µM) | 8 (≈ 6.32 µM) | 4 (≈ 3.16 µM)
